Results: ChEMBL document CHEMBL4257441, “Protection effect of intracellular melanin from Lachnum YM156 and Haikunshenxi capsule combination on adenine-induced chronic renal failure in mice” (Medchemcomm, 2017)
Calls of active or inactive are those of the source. No cut-off for these calls is given here.

Columns and labels:
Mus musculus [1] = assay: Protective effect against adenine-induced chronic renal failure in Kunming mouse assessed as nephridial CAT levels at 200 mg/kg, ig qd administered for 4 successive weeks with haikunshenxi capsule by visible spectrometry method (reference value: 44.13 +/- 1.25 U/mg); assay type: functional
Mus musculus [2] = assay: Protective effect against adenine-induced chronic renal failure in Kunming mouse assessed as nephridial iNOS levels at 100 mg/kg, ig qd administered for 4 successive weeks (reference value: 1.98 +/- 0.12 U/mg); assay type: functional
Mus musculus [3] = assay: Protective effect against adenine-induced chronic renal failure in ig dosed Kunming mouse assessed as decrease in nephridial MDA levels administered as qd for 4 successive weeks with haikunshenxi capsule by thiobarbituric acid method; assay type: functional, organism-based
Method in brief: (§1)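 Male Kunming mice (20 ± 5 g) given dietary adenine to induce CRF, then dosed orally at 100 or 200 mg kg–1, with or without Haikunshenxi capsule; n = 10 per group. Kidney homogenate assayed for SOD and CAT (U mg–1 protein), GSH-Px (U L–1), GSH (mg g–1 protein) and MDA (nmol mL–1).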

Mus musculus [4] = assay: Protective effect against adenine-induced chronic renal failure in Kunming mouse assessed as weight growth rate at 200 mg/kg, ig qd administered for 4 successive weeks measured 24 hrs post last dose (reference value: 32.42 +/- 1.43%); assay type: functional
Method in brief: (§2)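 Male Kunming mice (20 ± 5 g) kept on a 12 h light/dark cycle at 18–20 °C on a standard diet. CRF induced by chronic dietary adenine. Test material given orally at 100 or 200 mg kg–1, alone or with Haikunshenxi capsule, alongside normal, model and capsule-only groups; ten mice per group. Weight growth rate recorded in %, kidney index in mg g–1.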

Mus musculus [5] = assay: Protective effect against adenine-induced chronic renal failure in ig dosed Kunming mouse assessed as decrease in nephridial IL-1beta levels administered as qd for 4 successive weeks with haikunshenxi capsule; assay type: functional, organism-based
Method in brief: (§3)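 CRF model made by chronic dietary adenine in male Kunming mice (20 ± 5 g); oral dosing at 100 or 200 mg kg–1, alone or with Haikunshenxi capsule; ten mice per group. Kidney tissue TNF-α, IL-1β and IL-6 measured as pg per mg protein, and iNOS activity as U mg–1 protein.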

Mus musculus [6] = assay: Protective effect against adenine-induced chronic renal failure in ig dosed Kunming mouse assessed as decrease in serum creatinine levels administered as qd for 4 successive weeks with haikunshenxi capsule by picric acid colorimetric method; assay type: functional, organism-based
Method in brief: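 Adenine-fed CRF model in male Kunming mice (20 ± 5 g) housed at 18–20 °C on a 12 h light/dark cycle. Oral dosing at 100 or 200 mg kg–1, with or without Haikunshenxi capsule; ten mice per group. Serum creatinine, BUN, total protein and albumin measured, each group compared with the model group.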

Mus musculus [7] = assay: Protective effect against adenine-induced chronic renal failure in Kunming mouse assessed as appearance of complete glomeruli in kidney at 100 mg/kg, ig qd administered for 4 successive weeks by haematoxylin and eosin dye-based optical microscopic method; assay type: functional, organism-based
Method in brief: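 Kidneys were taken from male Kunming mice given an adenine diet plus oral melanin (100 or 200 mg kg–1), with or without Haikunshenxi capsule, ten per group. Histological sections were examined at 400× for glomeruli, tubules, adenine crystals, tubular atrophy and interstitial fibrosis.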

Mus musculus [8] = assay: Protective effect against adenine-induced chronic renal failure in Kunming mouse assessed as nephridial GSH levels at 200 mg/kg, ig qd administered for 4 successive weeks with haikunshenxi capsule by colorimetric method (reference value: 3.05 +/- 0.11 mg/g); assay type: functional
Mus musculus [9] = assay: Protective effect against adenine-induced chronic renal failure in ig dosed Kunming mouse assessed as decrease in nephridial IL-6 levels administered as qd for 4 successive weeks; assay type: functional, organism-based; method in brief: as §3
Mus musculus [10] = assay: Protective effect against adenine-induced chronic renal failure in ig dosed Kunming mouse assessed as increase in nephridial GSH-PX levels administered as qd for 4 successive weeks with haikunshenxi capsule by colorimetric method; assay type: functional, organism-based; method in brief: as §1
Mus musculus [11] = assay: Protective effect against adenine-induced chronic renal failure in Kunming mouse assessed as nephridial MDA levels at 200 mg/kg, ig qd administered for 4 successive weeks by thiobarbituric acid method (reference value: 5.05 +/- 0.15 nmol/ml); assay type: functional
Mus musculus [12] = assay: Protective effect against adenine-induced chronic renal failure in Kunming mouse assessed as nephridial GSH levels at 100 mg/kg, ig qd administered for 4 successive weeks with haikunshenxi capsule by colorimetric method (reference value: 3.05 +/- 0.11 mg/g); assay type: functional
Mus musculus [13] = assay: Protective effect against adenine-induced chronic renal failure in Kunming mouse assessed as nephridial MDA levels at 200 mg/kg, ig qd administered for 4 successive weeks with haikunshenxi capsule by thiobarbituric acid method (reference value: 5.05 +/- 0.15 nmol/ml); assay type: functional
Mus musculus [14] = assay: Protective effect against adenine-induced chronic renal failure in Kunming mouse assessed as kidney index at 100 mg/kg, ig qd administered for 4 successive weeks measured 24 hrs post last dose (reference value: 1.94 +/- 0.03 mg/g); assay type: functional
Method in brief: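 Male Kunming mice (20 ± 5 g) were housed on a 12 h light/dark cycle at 18–20 °C. Chronic renal failure was induced by long-term dietary adenine. The melanin was given orally at 100 or 200 mg kg–1, alone or with Haikunshenxi capsule as positive drug, with ten mice per group. Weight growth rate (%) and kidney index (mg g–1) were recorded.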

Mus musculus [15] = assay: Protective effect against adenine-induced chronic renal failure in Kunming mouse assessed as nephridial TNF-alpha levels at 100 mg/kg, ig qd administered for 4 successive weeks with haikunshenxi capsule (reference value: 250.15 +/- 8.10 pg/ml); assay type: functional
Mus musculus [16] = assay: Protective effect against adenine-induced chronic renal failure in Kunming mouse assessed as weight growth rate at 100 mg/kg, ig qd administered for 4 successive weeks with haikunshenxi capsule measured 24 hrs post last dose (reference value: 32.42 +/- 1.43%); assay type: functional; method in brief: as §2
Mus musculus [17] = assay: Protective effect against adenine-induced chronic renal failure in Kunming mouse assessed as nephridial IL-6 levels at 100 mg/kg, ig qd administered for 4 successive weeks (reference value: 20.85 +/- 0.11 pg/ml); assay type: functional
Mus musculus [18] = assay: Protective effect against adenine-induced chronic renal failure in Kunming mouse assessed as nephridial MDA levels at 100 mg/kg, ig qd administered for 4 successive weeks with haikunshenxi capsule by thiobarbituric acid method (reference value: 5.05 +/- 0.15 nmol/ml); assay type: functional
Mus musculus [19] = assay: Protective effect against adenine-induced chronic renal failure in ig dosed Kunming mouse assessed as decrease in nephridial TNF-alpha levels administered as qd for 4 successive weeks; assay type: functional, organism-based; method in brief: as §3
Mus musculus [20] = assay: Protective effect against adenine-induced chronic renal failure in Kunming mouse assessed as nephridial SOD levels at 100 mg/kg, ig qd administered for 4 successive weeks with haikunshenxi capsule by hydroxylamine method (reference value: 30.45 +/- 1.12 U/mg); assay type: functional
Mus musculus [21] = assay: Protective effect against adenine-induced chronic renal failure in Kunming mouse assessed as nephridial IL-1beta levels at 200 mg/kg, ig qd administered for 4 successive weeks (reference value: 18.34 +/- 0.25 pg/ml); assay type: functional
Mus musculus [22] = assay: Protective effect against adenine-induced chronic renal failure in ig dosed Kunming mouse assessed as increase in nephridial GSH levels administered as qd for 4 successive weeks with haikunshenxi capsule by colorimetric method; assay type: functional, organism-based; method in brief: as §1

**Q.** With `Cc1c(=O)c(=O)c2c3c[nH]c4c(C)c(=O)c(=O)c(c5c[nH]c1c52)c43` as the compound, how does the Activity (Mus musculus [1]) read?
**A.** 76.47 U/mg

**Q.** And the Activity (Mus musculus [2])?
**A.** 1.79 U/mg

**Q.** And the Activity (Mus musculus [3])?
**A.** Dose-dependent effect

**Q.** And the Activity (Mus musculus [4])?
**A.** 52.68%

**Q.** And the Activity (Mus musculus [5])?
**A.** Dose-dependent effect

**Q.** And the Activity (Mus musculus [6])?
**A.** Dose-dependent effect

**Q.** And the Activity (Mus musculus [7])?
**A.** Active

**Q.** And the Activity (Mus musculus [8])?
**A.** 5.38 mg/g

**Q.** What about the Activity (Mus musculus [9]) of the same compound?
**A.** Dose-dependent effect

**Q.** What about the Activity (Mus musculus [10]) of the same compound?
**A.** Dose-dependent effect

**Q.** What about the Activity (Mus musculus [11]) of the same compound?
**A.** 3.74 nmol/mL

**Q.** What about the Activity (Mus musculus [12]) of the same compound?
**A.** 5.23 mg/g

**Q.** What about the Activity (Mus musculus [13]) of the same compound?
**A.** 2.88 nmol/mL

**Q.** What about the Activity (Mus musculus [14]) of the same compound?
**A.** 1.72 mg/g

**Q.** And the Activity (Mus musculus [15])?
**A.** 98.13 pg/mL

**Q.** What about the Activity (Mus musculus [16]) of the same compound?
**A.** 54.34%

**Q.** And the Activity (Mus musculus [17])?
**A.** 18.27 pg/mL

**Q.** And the Activity (Mus musculus [18])?
**A.** 3.05 nmol/mL

**Q.** And the Activity (Mus musculus [19])?
**A.** Dose-dependent effect

**Q.** And the Activity (Mus musculus [20])?
**A.** 46.52 U/mg

**Q.** And the Activity (Mus musculus [21])?
**A.** 16.03 pg/mL

**Q.** What about the Activity (Mus musculus [22]) of the same compound?
**A.** Dose-dependent effect
